ChEMBL document CHEMBL4680191, “Discovery of novel akt1 inhibitor induces autophagy associated death in hepatocellular carcinoma cells” (Eur J Med Chem, 2020)
Active and inactive are the calls of the source. The calls are words filed in the database; no cut-off is given here.

Key:
[1] = test system: Huh-7; assay: Antitumour activity against human Huh-7 cells xenografted in nude mouse assessed as increase in LC3-2 at 20 to 50 mg/kg, ip up to 15 days by immunohistochemical analysis; assay type: functional, organism-based; conditions: dose 20-50 mg/kg, time day <=15
In short: (§1)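 Tumors came from Huh-7 xenografted nude mice dosed intraperitoneally at 25 or 50 mg/Kg for 15 days. For IHC, sections underwent microwave antigen retrieval (EDTA pH 8.0 or citrate pH 6.0), then primary antibody at 37 °C for 30-40 min. HRP polymer/secondary was applied for 30 min, with DAB development and control IgG.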

[2] = species: Homo sapiens; assay: Inhibition of full length human Akt1 […] mutant assessed as remaining activity at 1 uM using GRPRTSSFAEGKK as substrate incubated for 40 mins by scintillation counting method relative to control
In short: (§2)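 Eurofins KinaseProfiler kinase assay on human Akt1, Akt2 and Akt3. Compounds were tested at 1 µM. Residual kinase activity is reported as % of control.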

[3] = test system: RAC-beta serine/threonine-protein kinase (Homo sapiens), P31751 [S474D]; assay: Inhibition of full length human Akt2 S474D mutant assessed as remaining activity at 1 uM using GRPRTSSFAEGKK as substrate incubated for 40 mins by scintillation counting method relative to control; in short: as §2
Sequence of RAC-beta serine/threonine-protein kinase (Homo sapiens), P31751 [S474D] (P31751 whole entry S474D): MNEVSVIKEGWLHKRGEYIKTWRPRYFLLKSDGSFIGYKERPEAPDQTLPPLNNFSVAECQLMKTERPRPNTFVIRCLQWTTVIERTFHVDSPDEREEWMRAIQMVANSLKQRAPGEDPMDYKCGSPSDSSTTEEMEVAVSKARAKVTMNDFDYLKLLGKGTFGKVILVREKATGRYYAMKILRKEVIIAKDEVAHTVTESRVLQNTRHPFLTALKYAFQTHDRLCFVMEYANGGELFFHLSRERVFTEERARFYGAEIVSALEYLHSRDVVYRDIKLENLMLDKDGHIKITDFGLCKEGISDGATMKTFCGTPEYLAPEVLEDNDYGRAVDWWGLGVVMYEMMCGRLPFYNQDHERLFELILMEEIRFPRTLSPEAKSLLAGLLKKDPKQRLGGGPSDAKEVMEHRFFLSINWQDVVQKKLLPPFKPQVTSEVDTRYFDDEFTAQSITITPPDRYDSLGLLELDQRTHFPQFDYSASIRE

[4] = test system: Huh-7; assay: Induction of apoptosis in human Huh-7 cells assessed as viable cells at 0.1 uM by Annexin V/propidium iodide staining based flow cytometric analysis (reference value: 94.83%); assay type: functional; conditions: read-out: Activity
[5] = test system: Huh-7; assay: Induction of apoptosis in human Huh-7 cells assessed as viable cells at 0.2 uM by Annexin V/propidium iodide staining based flow cytometric analysis (reference value: 94.83%); assay type: functional; conditions: read-out: Activity
[6] = test system: Huh-7; assay: Induction of apoptosis in human Huh-7 cells assessed as early apoptotic cells at 0.1 uM by Annexin V/propidium iodide staining based flow cytometric analysis (reference value: 1.43%); assay type: functional
[7] = test system: Huh-7; assay: Induction of apoptosis in human Huh-7 cells assessed as early apoptotic cells at 0.2 uM by Annexin V/propidium iodide staining based flow cytometric analysis (reference value: 1.43%); assay type: functional
[8] = test system: Huh-7; assay: Induction of apoptosis in human Huh-7 cells assessed as late apoptotic cells at 0.1 uM by Annexin V/propidium iodide staining based flow cytometric analysis (reference value: 3.15%); assay type: functional
[9] = test system: Huh-7; assay: Induction of apoptosis in human Huh-7 cells by Annexin V/propidium iodide staining based flow cytometric analysis; assay type: functional, cell-based; conditions: dose 0.1-0.2 µM
[10] = test system: Hep 3B2; assay: Induction of autophagy in human Hep3B cells harboring GFP-LC3 assessed as increase in number of the autophagosome puncta at 0.2 uM after 6 hrs; assay type: functional, cell-based
In short: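 GFP-LC3-transfected cells were exposed to saline or compound for 6 h, then fixed with paraformaldehyde. Autophagosome puncta were scored by fluorescence of accumulated GFP-LC3.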

[11] = biological target: Glycogen synthase kinase-3 beta (Homo sapiens) (UniProt P49841); assay: Inhibition of GSK3beta phosphorylation at […] residue in human Huh-7 cells at 0.1 to 0.2 uM by Western blot analysis; assay type: cell-based; conditions: dose 0.1-0.2 µM
Sequence of Glycogen synthase kinase-3 beta (Homo sapiens) (P49841 whole entry, looked up): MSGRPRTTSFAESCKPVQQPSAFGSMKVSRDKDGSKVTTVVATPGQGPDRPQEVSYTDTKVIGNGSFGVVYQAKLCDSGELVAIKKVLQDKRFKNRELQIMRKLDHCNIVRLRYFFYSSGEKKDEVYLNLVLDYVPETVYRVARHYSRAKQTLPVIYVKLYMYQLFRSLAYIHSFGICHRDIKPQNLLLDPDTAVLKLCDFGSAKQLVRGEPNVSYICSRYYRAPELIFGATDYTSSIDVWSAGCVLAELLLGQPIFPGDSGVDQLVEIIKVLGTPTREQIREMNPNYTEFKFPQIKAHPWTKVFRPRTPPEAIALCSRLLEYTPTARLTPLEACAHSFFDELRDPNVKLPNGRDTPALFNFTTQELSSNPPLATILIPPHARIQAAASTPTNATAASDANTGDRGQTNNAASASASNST
In short: (§3)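 Huh-7 cells were treated with or without compound. Total protein extracts were separated by SDS-PAGE and transferred to PVDF. Membranes were probed with primary antibodies, then HRP-conjugated secondary antibody (1:10,000), and detected by enhanced chemiluminescence.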

[12] = Effect on total GDK3beta protein level in human Huh-7 cells at 0.1 to 0.2 uM by Western blot analysis; assay type: ADME, cell-based; conditions: huh-7, 0.2 µM, dose 0.1-0.2 µM; in short: as §3
[13] = test system: Huh-7; assay: Induction of apoptosis in human Huh-7 cells assessed as reduction in Bcl-2 expression at 0.1 to 0.2 uM Western blot analysis; assay type: functional, cell-based; conditions: dose 0.1-0.2 µM; in short: as §3
[14] = test system: Huh-7; assay: Induction of autophagy in human Huh-7 cells harboring mCherry-GFP-LC assessed as increase in autophagosome puncta formation at 0.2 uM by fluorescence assay; assay type: functional, cell-based
[15] = test system: Huh-7; assay: Induction of apoptosis in human Huh-7 cells assessed as upregulation of cleaved caspase-3 protein expression at 0.1 to 0.2 uM by Western blot analysis; assay type: functional, cell-based; conditions: dose 0.1-0.2 µM; in short: as §3
[16] = test system: Huh-7; assay: Induction of autophagy in human Huh-7 cells assessed as increase in LC3-2 protein expression at 0.1 to 0.2 uM by Western blot analysis; assay type: functional, cell-based; conditions: dose 0.1-0.2 µM; in short: as §3
[17] = test system: Huh-7; assay: Induction of autophagy flux arrest in human Huh-7 cells assessed as reduction in LC3 at 0.2 uM by immunofluorescence staining based assay; assay type: functional, cell-based
In short: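 Huh-7 cells with or without 0.2 µM compound were immunofluorescently co-stained for LC3 (autophagosome) and LAMP1 (lysosome). Co-localization was assessed by fluorescence imaging.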

[18] = test system: Huh-7; assay: Induction of autophagy in human Huh-7 cells assessed as reduction in cell viability up to 72 hrs in presence of 3-MA by MTT assay; assay type: functional, cell-based; conditions: time hrs <=72
[19] = test system: Huh-7; assay: Induction of autophagy in human Huh-7 cells assessed as reduction in cell viability up to 72 hrs in presence of Baf-A1 by MTT assay; assay type: functional, cell-based; conditions: time hrs <=72
[20] = test system: Huh-7; assay: Induction of autophagy in human Huh-7 cells assessed as reduction in cathepsin D activity at 0.2 uM in presence of Baf-A1; assay type: functional, cell-based
[21] = test system: Huh-7; assay: Induction of autophagosome in human Huh-7 harboring GFP-LC3 cells at 0.2 uM in presence of 3-MA by fluorescence microscopic analysis; assay type: functional, cell-based
[22] = test system: Huh-7; assay: Induction of autophagosome in human Huh-7 harboring GFP-LC3 cells at 0.2 uM in presence of Baf-A1 by fluorescence microscopic analysis; assay type: functional, cell-based
[23] = test system: Huh-7; assay: Antitumour activity against human Huh-7 cells xenografted in nude mouse assessed as reduction in tumour volume at […], ip up to 15 days; assay type: functional, organism-based; conditions: time day <=15
In short: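 Nude mice bearing subcutaneous Huh-7 xenografts received 25 or 50 mg/Kg compound intraperitoneally. Tumor volume was followed from day 1 to day 15, with excised tumors weighed at the end. Body weight was also monitored.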

[24] = test system: Huh-7; assay: Antitumour activity against human Huh-7 cells xenografted in nude mouse assessed as decrease in p62/SQSTMI at 20 to 50 mg/kg, ip up to 15 days by immunohistochemical analysis; assay type: functional, organism-based; conditions: dose 20-50 mg/kg, time day <=15; in short: as §1

In the case of `O=C(C(CNC1CCCC1)c1ccc(Cl)cc1)N1CCN(c2ncnc3sc4c(c23)CCC4)CC1` (centres undefined), the Activity [1] is reported as “Active”, the Activity [2] is reported as 1% and the Activity [3] is reported as 63%. It also gave a viability at 0.1 µM [4] of 84.2%, a viability at 0.2 µM [5] of 80.8% and an Activity [6] of 5.15%. The Activity [7] was 7.1%, the Activity [8] was 7.92% and the Activity [9] was “Dose-dependent effect”. The Activity [10] was “Active”, the inhibition [11] was “Active” and the Activity [12] was “Non-Toxic”. For the same molecule, the Activity [13] was “Active”, the Activity [14] was “Active” and the Activity [15] was “Active”. For the same molecule, the Activity [16] was “Active”, the Activity [17] was “Active” and the Activity [18] was “inactive”. For the same molecule, the Activity [19] was “Active”, the Activity [20] was “Active” and the Activity [21] was “inactive”. For the same molecule, the Activity [22] was “Active”, the Activity [23] was “Active” and the Activity [24] was “Active”.
